Series [1] relates to Staphylococcus aureus. Put plainly: Antimicrobial activity against vancomycin-resistant Staphylococcus aureus VRS2 assessed as reduction in bacterial growth incubated for 18 to 20 hrs at 37 degC by broth microdilution method. The series is classed as functional. A digest of the protocol: (§1)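 Modified CLSI broth microdilution. Bacterial suspension of about 1 × 10^5 CFU/mL in tryptic soy broth. Each agent was added in triplicate to the first row and serially diluted down the plate. Plates were incubated at 37 °C for 18-20 h. MIC was read as the lowest concentration with no visible growth.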
In general terms: Dilution methods test growth across graded concentrations, often in twofold steps.

Series [2] relates to J774. Put plainly: Cytotoxicity against mouse J774 cells assessed as reduction in cell viability at 64 uM incubated for 2 hrs by MTS assay. As to conditions: j774, 2 h. The series is classed as cell-based. The method, boiled down: (§2)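 Murine J774 macrophages grown in DMEM with 10% FBS at 37 °C, 5% CO2. Compounds were tested in triplicate at 16, 32, 64 and 128 μM for 2 h, with DMSO-matched vehicle controls. MTS reagent was then added and absorbance read at OD490. Viability is given as percent of DMSO-treated cells (mean of triplicate ± standard deviation), compared by paired t-test (P < 0.05).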
For orientation: Formazan colour is commonly taken as a measure of viable cells.

Series [3] relates to Staphylococcus aureus. In words: Antimicrobial activity against methicillin-resistant Staphylococcus aureus NRS119 assessed as reduction in bacterial growth incubated for 18 to 20 hrs at 37 degC by broth microdilution method. The series is classed as functional. The method, boiled down: as §1
Series [4] concerns Staphylococcus aureus. In words: Antimicrobial activity against methicillin-resistant Staphylococcus aureus USA500 assessed as reduction in bacterial growth incubated for 18 to 20 hrs at 37 degC by broth microdilution method. The series is classed as functional. The method, boiled down:
as §1

In series [5] the test system is Staphylococcus aureus. In words: Antimicrobial activity against methicillin-resistant Staphylococcus aureus USA300 assessed as reduction in bacterial growth incubated for 18 to 20 hrs at 37 degC by broth microdilution method. It counts as functional. The method, boiled down: as §1
Series [6] concerns Staphylococcus aureus. In words: Antimicrobial activity against vancomycin-intermediate-resistant Staphylococcus aureus NRS1 assessed as reduction in bacterial growth incubated for 18 to 20 hrs at 37 degC by broth microdilution method. It counts as functional. A digest of the protocol: as §1
In series [7] the test system is Staphylococcus aureus. In words: Antimicrobial activity against methicillin-resistant Staphylococcus aureus USA700 assessed as reduction in bacterial growth incubated for 18 to 20 hrs at 37 degC by broth microdilution method. It counts as functional. A digest of the protocol:
as §1

In series [8] the test system is Staphylococcus aureus. In words: Bactericidal activity against methicillin-resistant Staphylococcus aureus USA300. It counts as functional.
Series [9] deals with J774. It counts as cell-based. The settings on record: mouse, j774, 2 h, 128 µM.
The test system of series [10] is Staphylococcus aureus. Put plainly: Antimicrobial activity against methicillin-sensitive Staphylococcus aureus NRS72 assessed as reduction in bacterial growth incubated for 18 to 20 hrs at 37 degC by broth microdilution method. It counts as functional. A digest of the protocol:
as §1

The subject of series [11] is Staphylococcus aureus. Put plainly: Antimicrobial activity against methicillin-resistant Staphylococcus aureus USA200 assessed as reduction in bacterial growth incubated for 18 to 20 hrs at 37 degC by broth microdilution method. The series is classed as functional. A digest of the protocol: as §1
For series [12], the system named is Staphylococcus aureus. Put plainly: Antimicrobial activity against methicillin-resistant Staphylococcus aureus USA100 assessed as reduction in bacterial growth incubated for 18 to 20 hrs at 37 degC by broth microdilution method. The series is classed as functional. The method, boiled down: as §1
Series [13] concerns J774. Put plainly: Cytotoxicity against mouse J774 cells assessed as reduction in cell viability at 32 uM incubated for 2 hrs by MTS assay. The series is classed as cell-based. As to conditions: j774, 2 h. A digest of the protocol: as §2
In series [14] the test system is J774. Put plainly: Cytotoxicity against mouse J774 cells assessed as reduction in cell viability up to 64 uM incubated for 2 hrs by MTS assay. It counts as cell-based. As to conditions: j774, 2 h. A digest of the protocol: as §2
Series [15] in a line: Metabolic stability in human liver microsomes assessed as compound remaining incubated for 60 mins in absence of NADPH. It counts as ADME. The settings on record: read-out: Stability. On the technique in general: Microsomes from liver hold many membrane-bound enzymes, among them those of drug oxidation.
A short description of series [16]: Metabolic stability in human liver microsomes assessed as compound remaining incubated for 60 mins in presence of NADPH. The series is classed as ADME. The settings on record: read-out: Stability.
Series [17] can be described thus: Kinetic solubility of the compound in PBS. The series is classed as physicochemical. As to conditions: read-out: Kinetic_solubility.
Series [18] in a line: Selectivity index, ratio of cytotoxicity against mouse J774 cells by MTS assay to MIC for methicillin-resistant Staphylococcus aureus. It counts as toxicity, cell-based. The settings on record: read-out: Selectivity Index.

In brackets after ≈: the same amount, converted by molar mass.

As a reminder, the MIC is the lowest concentration found to suppress growth. The MBC is the lowest tested concentration that kills the bacteria rather than only halting them.

Turning to `[C-]#[N+]c1ccccc1/C=C(\CC)c1ccccc1`, the MIC is 32 µM (≈ 7.47 µg/mL) in the series on Staphylococcus aureus [1]; 64 µM (≈ 14.9 µg/mL) with Staphylococcus aureus [3]; 32 µM (≈ 7.47 µg/mL) with Staphylococcus aureus [4]; 32 µM (≈ 7.47 µg/mL) with Staphylococcus aureus [5]; 8 µM (≈ 1.87 µg/mL) in the series with Staphylococcus aureus [6]; 8 µM (≈ 1.87 µg/mL) in the series with Staphylococcus aureus [7]. In addition, the MIC in the series with Staphylococcus aureus [10] came out at 8 µM (≈ 1.87 µg/mL); in the series on Staphylococcus aureus [11], 16 µM (≈ 3.73 µg/mL); with Staphylococcus aureus [12], 8 µM (≈ 1.87 µg/mL). Also, the Activity entry with J774 [2], in the series with J774 [9] and in the series with J774 [13] was “Non-toxic” each time. In addition, the MBC in the series on Staphylococcus aureus [8] is > 128 µM.

In the case of `CC/C(=C\c1ccccc1)c1ccccc1`, the MIC with Staphylococcus aureus [1], in the series on Staphylococcus aureus [3], in the series on Staphylococcus aureus [4], in the series with Staphylococcus aureus [5], in the series with Staphylococcus aureus [6] and in the series with Staphylococcus aureus [7] was > 128 µM in each case. Further, the MIC with Staphylococcus aureus [10], with Staphylococcus aureus [11] and in the series with Staphylococcus aureus [12] was > 128 µM each time. The Activity entry in the series with J774 [2] was “Non-toxic”; with J774 [14], “Non-toxic”; with J774 [9], “Toxic”; in the series with J774 [13] it was “Non-toxic”.

`CC(=O)CC(c1ccccc1)c1c(O)c2ccccc2oc1=O` (stereo not given) [WARFARIN]: the remaining at 1 h was determined as 94% in [15] and 93% in series [16].

For the compound `[C-]#[N+]c1ccccc1/C=C/c1ccccc1`, the MIC in the series on Staphylococcus aureus [1] came out at 32 µM (≈ 6.57 µg/mL); in the series on Staphylococcus aureus [3], 4 µM (≈ 0.821 µg/mL); in the series on Staphylococcus aureus [4], 32 µM (≈ 6.57 µg/mL); with Staphylococcus aureus [5], 4 µM (≈ 0.821 µg/mL); in the series on Staphylococcus aureus [6], 2 µM (≈ 0.411 µg/mL); in the series with Staphylococcus aureus [7], 4 µM (≈ 0.821 µg/mL). In addition, the MIC in the series on Staphylococcus aureus [11] came to 4 µM (≈ 0.821 µg/mL); in the series on Staphylococcus aureus [12] it was 2 µM (≈ 0.411 µg/mL). The Activity result with J774 [2] is recorded as “Non-toxic”; in the series on J774 [14], “Non-toxic”; in the series with J774 [9], “Toxic”; in the series with J774 [13], “Non-toxic”. In addition, the remaining at 1 h in series [15] came out at 51%; in series [16] it was 24%. The solubility kinetic in series [17] came out at 15.6 µM (≈ 3.2 µg/mL). The selectivity ratio in [18] was 16.

Turning to `[C-]#[N+]c1ccccc1/C=C/c1cccc(F)c1`, the MIC came to 128 µM (≈ 28.6 µg/mL) in the series with Staphylococcus aureus [1]; 128 µM (≈ 28.6 µg/mL) in the series with Staphylococcus aureus [3]; 128 µM (≈ 28.6 µg/mL) in the series on Staphylococcus aureus [4]; 32 µM (≈ 7.14 µg/mL) with Staphylococcus aureus [5]; 8 µM (≈ 1.79 µg/mL) in the series on Staphylococcus aureus [6]; 16 µM (≈ 3.57 µg/mL) in the series on Staphylococcus aureus [7]. For the same compound, the MIC with Staphylococcus aureus [10] worked out at 8 µM (≈ 1.79 µg/mL); with Staphylococcus aureus [11] it was 16 µM (≈ 3.57 µg/mL); in the series with Staphylococcus aureus [12], 16 µM (≈ 3.57 µg/mL). The results for the Activity entry with J774 [2], with J774 [9] and in the series on J774 [13] were “Toxic”, “Toxic” and “Non-toxic”, respectively.

In the case of `[C-]#[N+]c1ccccc1/C=C/c1ccccn1`, the MIC came out at 32 µM (≈ 6.6 µg/mL) in the series with Staphylococcus aureus [1]; 128 µM (≈ 26.4 µg/mL) in the series on Staphylococcus aureus [3]; 64 µM (≈ 13.2 µg/mL) in the series on Staphylococcus aureus [4]; 16 µM (≈ 3.3 µg/mL) with Staphylococcus aureus [5]; 64 µM (≈ 13.2 µg/mL) with Staphylococcus aureus [6]; 32 µM (≈ 6.6 µg/mL) with Staphylococcus aureus [7]. The MIC with Staphylococcus aureus [10], with Staphylococcus aureus [11] and with Staphylococcus aureus [12] was 64 µM (≈ 13.2 µg/mL) each time. The Activity entry was “Non-toxic” in the series on J774 [2], “Toxic” in the series on J774 [9] and “Non-toxic” with J774 [13].

For `[C-]#[N+]c1ccccc1-c1ccc2ccccc2c1`, the MIC is 64 µM (≈ 14.7 µg/mL) in the series with Staphylococcus aureus [1]; 32 µM (≈ 7.34 µg/mL) in the series with Staphylococcus aureus [3]; 32 µM (≈ 7.34 µg/mL) in the series with Staphylococcus aureus [4]; 64 µM (≈ 14.7 µg/mL) in the series on Staphylococcus aureus [5]; 4 µM (≈ 0.917 µg/mL) in the series on Staphylococcus aureus [6]; 16 µM (≈ 3.67 µg/mL) in the series with Staphylococcus aureus [7]. Also, the MIC in the series on Staphylococcus aureus [10] is 16 µM (≈ 3.67 µg/mL); in the series with Staphylococcus aureus [11], 64 µM (≈ 14.7 µg/mL); with Staphylococcus aureus [12], 16 µM (≈ 3.67 µg/mL). Besides, the Activity result in the series on J774 [2] is reported as “Non-toxic”; in the series on J774 [9] it was “Toxic”; in the series on J774 [13] it was “Non-toxic”.

Values taken from ChEMBL document CHEMBL3611989, “Discovery and characterization of aryl isonitriles as a new class of compounds versus methicillin- and vancomycin-resistant Staphylococcus aureus” (Eur J Med Chem, 2015).
